In ChEMBL document CHEMBL3272346, “Vinyl ethers of choline and congeners” (1976):
Active and inactive are the calls of the source. The calls are words filed in the database; no cut-off is given here.

Columns and labels:
Canis familiaris [1] = experiment: Decrease in blood pressure in dog at 1 to 4 ug/kg relative to acetylcholine
Canis familiaris [2] = experiment: Increase in blood pressure in atropine sulfate-pretreated anesthetized dog at 0.3 to 0.6 mg/kg relative to acetylcholine; type: functional, Canis lupus familiaris; conditions: dose mg/kg 0.3-0.6
In short: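 Dogs were pretreated with atropine sulfate (0.5 mg/kg) and given compounds or acetylcholine at 0.3 and 0.6 mg/kg, rapidly into the right femoral vein in randomized order. Pressor responses were recorded from the left femoral artery by transducer. Relative potencies with 95% confidence intervals were calculated by Finney's method on molar cation amounts.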

Canis familiaris [3] = experiment: Increase in blood pressure in hexamethonium bromide-pretreated anesthetized dog at 0.3 to 0.6 mg/kg; type: functional, organism-based; conditions: Canis lupus familiaris
In short: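 In atropine sulfate-pretreated (0.5 mg/kg) anesthetized dogs, compounds were given intravenously at 0.3 and 0.6 mg/kg. Femoral arterial pressor responses were measured after pretreatment with hexamethonium bromide, 10 mg/kg, given intravenously.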

Cavia porcellus [4] = species: Cavia porcellus; experiment: Agonist activity at muscarinic acetylcholine receptor in guinea pig ileum assessed as muscle contraction at 2.5 to 10 ng/ml relative to acetylcholine
Cavia porcellus [5] = species: Cavia porcellus; experiment: […] at muscarinic acetylcholine receptor in guinea pig ileum assessed as muscle contraction in presence of 0.2 mg/l atropine sulfate; type: tissue-based
In short: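 Contractions of a guinea pig ileum segment (animals 300-600 g, tissue taken just before the ileocecal valve) were evoked by added drug. Atropine sulfate was present at 0.2 mg/l to test antagonism of the responses.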

Canis familiaris [6] = experiment: Increase in blood pressure in atropine sulfate-pretreated anesthetized dog at 2 mg/kg; type: functional, organism-based; design: dose 2 mg/kg; conditions: Canis lupus familiaris
Canis familiaris [7] = experiment: Increase in blood pressure in dog at 0.2 mg/kg; type: functional, organism-based; design: dose 0.2 mg/kg; conditions: Canis lupus familiaris
In short: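 Dogs anesthetized with barbital sodium (250 mg/kg) and pretreated with atropine sulfate (0.5 mg/kg). Agents given rapidly into the right femoral vein in randomized order. Left femoral arterial pressure recorded by transducer. Pressor responses were also tested after intravenous hexamethonium bromide pretreatment (10 mg/kg). Potency is relative to acetylcholine, computed on molar cation amounts by Finney's method with 95% confidence intervals.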

| SMILES | fold change (FC) (Canis familiaris [1]) | fold change (FC) (Canis familiaris [2]) | Activity (Canis familiaris [3]) | fold change (FC) (Cavia porcellus [4]) | Activity (Cavia porcellus [5]) | Activity (Canis familiaris [6]) | Activity (Canis familiaris [7]) |
| --- | --- | --- | --- | --- | --- | --- | --- |
| CCOCC(C)[N+](C)(C)C.[I-] (racemic) | 0.08 | 1.13 | inactive | 0.003 | inactive |  |  |
| C=COC(C)C[N+](C)(C)C.[I-] (racemic) | 0.74 |  |  | 0.02 | inactive | inactive |  |
| C=COCC(C)[N+](C)(C)C.[I-] (racemic) | 0.06 | 3.74 | inactive | 0.001 | inactive |  |  |
| C=COCC[N+](C)(C)C.[I-] | 1.13 | 1.93 | inactive | 0.09 | inactive |  |  |
| CCOC(C)C[N+](C)(C)C.[I-] (racemic) | 0.64 |  |  | 0.03 | inactive | inactive |  |
| CCOCC[N+](C)(C)C.[I-] | 1.03 | 0.9 | inactive | 0.15 | inactive |  |  |
| CN1C2CCC1CC(OC(=O)C(CO)c1ccccc1)C2 (centres undefined) |  |  |  |  |  |  | Active |
